Experimental data published in ChEMBL document CHEMBL3259611, “Suppression of inflammatory responses by handelin, a guaianolide dimer from Chrysanthemum boreale, via downregulation of NF-κB signaling and pro-inflammatory cytokine production” (J Nat Prod, 2014).

How the values were obtained:
Type in all cases: functional
RAW264.7 [1] = assay: Antiinflammatory activity in mouse RAW264.7 cells assessed as inhibition of LPS-induced PGE2 production at 20 uM administered 1 hr prior to LPS challenge measured after 20 hrs by EIA relative to control
In short: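 RAW 264.7 cells plated at 3 × 10^5 cells/mL, pretreated with compound for 1 h, then stimulated with 1 μg/mL LPS for 20 h. PGE2 in the supernatant was measured by immunoassay kit. Mean ± SD of triplicates.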

RAW264.7 [2] = assay: Antiinflammatory activity in mouse RAW264.7 cells assessed as inhibition of LPS-induced nitric oxide production at 50 uM after 20 hrs by Griess assay relative to control; conditions: RAW264.7, 20 h
In short: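 Positive-control run in the same LPS (1 μg/mL, 20 h) RAW 264.7 system. Nitrite was quantified by Griess reaction at 540 nm against a sodium nitrite standard curve. Inhibition expressed relative to vehicle control.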

Rattus norvegicus = assay: Antiinflammatory activity in rat paw edema model assessed as inhibition of carrageenan-induced paw edema at 20 mg/kg, po administered 30 mins prior to carrageenan challenge measured after 4 hrs relative to vehicle-treated control
In short: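 Male Sprague–Dawley rats (150–170 g, 5 weeks old); compound dissolved in 0.5% CMC-Na and given orally 30 min before subplantar injection of 0.1 mL 1% carrageenan suspension in saline into the right hind paw, with saline injected into the left. Paw volume read by plethysmometer at 0 h and up to 6 h; n = 6.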

Mus musculus = assay: Antiinflammatory activity in ICR mouse ear edema model assessed as inhibition of TPA-induced ear edema at 20 mg/kg, po administered 30 mins prior to TPA challenge measured after 4 hrs relative to vehicle-treated control
In short: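 ICR mice (male, 18−20 g, 5 weeks old) dosed orally 30 min before TPA (1.0 μg in 20 μL acetone) was applied to inner and outer surfaces of the right ear. Killed by cervical dislocation after 4 h. Edema taken as the weight of a 5 mm punch biopsy of the right ear over the left. Ear homogenates were Western blotted for iNOS, COX-2 and IL-1β.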

## Cc1ccc(-c2cc(C(F)(F)F)nn2-c2ccc(S(N)(=O)=O)cc2)cc1 [CELECOXIB]
RAW264.7 [1]
  inhibition (INH): 81%

## CNC(=N)NCCC[C@H](N)C(=O)O [TILARGININE]
RAW264.7 [2]
  inhibition at 50 µM: 74%

## COc1ccc2c(c1)c(CC(=O)O)c(C)n2C(=O)c1ccc(Cl)cc1 [INDOMETHACIN]
Rattus norvegicus
  inhibition in vivo at 20 mg/kg: 51%
Mus musculus
  inhibition in vivo at 20 mg/kg: 53%
